# Measured values reported in ChEMBL document CHEMBL3351398, “Discovery of a Potent and Selective DGAT1 Inhibitor with a Piperidinyl-oxy-cyclohexanecarboxylic Acid Moiety” (ACS Med Chem Lett, 2014).
# pIC50: −log10 of the molar value.
# How the values were obtained:
# [1] = target: T1, Diacylglycerol O-acyltransferase 1 (Mus musculus, UniProt Q9Z2A7); assay: Inhibition of mouse DGAT1
# T1 sequence (Q9Z2A7 whole entry): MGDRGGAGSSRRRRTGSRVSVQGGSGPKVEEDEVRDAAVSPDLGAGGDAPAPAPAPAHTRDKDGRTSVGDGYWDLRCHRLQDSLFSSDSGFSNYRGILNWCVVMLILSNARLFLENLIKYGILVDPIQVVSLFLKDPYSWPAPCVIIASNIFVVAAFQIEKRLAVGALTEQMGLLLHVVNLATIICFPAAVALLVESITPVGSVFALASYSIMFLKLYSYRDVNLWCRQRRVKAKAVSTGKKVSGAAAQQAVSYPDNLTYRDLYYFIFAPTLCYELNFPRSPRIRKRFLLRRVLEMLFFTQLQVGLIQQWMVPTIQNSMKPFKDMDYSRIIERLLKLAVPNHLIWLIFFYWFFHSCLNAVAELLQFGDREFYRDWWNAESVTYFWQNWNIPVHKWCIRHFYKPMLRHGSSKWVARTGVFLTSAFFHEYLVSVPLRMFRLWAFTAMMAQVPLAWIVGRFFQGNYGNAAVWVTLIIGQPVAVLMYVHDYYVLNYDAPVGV
# [2] = target: T2, Sterol O-acyltransferase 1 (Homo sapiens, UniProt P35610); assay: Inhibition of human ACAT1
# T2 sequence (P35610 whole entry): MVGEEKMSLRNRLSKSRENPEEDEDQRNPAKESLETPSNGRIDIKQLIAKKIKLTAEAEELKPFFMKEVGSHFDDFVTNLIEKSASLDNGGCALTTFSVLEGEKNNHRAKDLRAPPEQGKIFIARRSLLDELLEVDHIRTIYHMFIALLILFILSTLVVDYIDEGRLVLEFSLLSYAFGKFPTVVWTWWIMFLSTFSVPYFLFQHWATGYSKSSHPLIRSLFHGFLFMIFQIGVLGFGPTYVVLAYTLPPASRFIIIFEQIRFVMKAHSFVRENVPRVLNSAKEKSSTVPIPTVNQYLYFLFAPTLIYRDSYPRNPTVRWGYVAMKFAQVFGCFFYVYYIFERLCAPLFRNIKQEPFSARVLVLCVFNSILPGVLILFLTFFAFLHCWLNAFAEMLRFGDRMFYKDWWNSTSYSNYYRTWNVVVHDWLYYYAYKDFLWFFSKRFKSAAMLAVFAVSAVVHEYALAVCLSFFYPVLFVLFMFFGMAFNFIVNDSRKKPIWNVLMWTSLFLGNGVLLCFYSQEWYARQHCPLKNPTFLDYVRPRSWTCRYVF
# Rattus norvegicus [3] = assay: Inhibition of plasma triglyceride accumulation in Sprague-Dawley rat at 1 mg/kg, po dosed 2 hrs before lipid challenge and measured at 18 hrs by lipid tolerance test; assay type: functional
# Outline: (§1)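 Rat lipid tolerance test at oral doses of 1 and 3 mpk. Reduction of lipid excursion was normalized to a reference DGAT1 inhibitor given at 10 mpk, set as 100%. Plasma drug levels were the parent and its cis isomer combined, measured 4 h after oral dosing.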
# [4] = Unbound fraction in human plasma; assay type: ADME, cell-free
# Rattus norvegicus [5] = assay: Inhibition of plasma triglyceride accumulation in Sprague-Dawley rat at 3 mg/kg, po dosed 2 hrs before lipid challenge and measured at 18 hrs by lipid tolerance test; assay type: functional; outline: as §1
# [6] = Plasma concentration in Sprague-Dawley rat at 1 mg/kg, po dosed 2 hrs before lipid challenge and measured at 4 hrs by lipid tolerance test; assay type: ADME, organism-based; set-up: dose 1 mg/kg, route oral; outline: as §1
# Salmonella typhimurium [7] = assay: Induction of mutagenicity in Salmonella typhimurium TA1535 assessed as increase in number of revertants in presence of metabolic activation; assay type: toxicity, organism-based; settings: salmonella enterica subsp. enterica serovar typhimurium
# Outline: (§2)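 Microbial reverse-mutation (Ames) test in strains TA1535, TA98 and TA100, with and without metabolic activation. The concentration range was 30 to 5000 μg/plate. A positive call required a 2-fold or greater increase in revertants relative to the solvent control.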
# Salmonella typhimurium [8] = assay: Induction of mutagenicity in Salmonella typhimurium TA1535 assessed as increase in number of revertants in absence of metabolic activation; assay type: toxicity, organism-based; settings: salmonella enterica subsp. enterica serovar typhimurium; outline: as §2
# Salmonella typhimurium [9] = assay: Induction of mutagenicity in Salmonella typhimurium TA100 assessed as increase in number of revertants in presence of metabolic activation; assay type: toxicity, organism-based; settings: salmonella enterica subsp. enterica serovar typhimurium; outline: as §2
# Salmonella typhimurium [10] = assay: Induction of mutagenicity in Salmonella typhimurium TA100 assessed as increase in number of revertants in absence of metabolic activation; assay type: toxicity, organism-based; settings: salmonella enterica subsp. enterica serovar typhimurium; outline: as §2
# [11] = Clearance in Sprague-Dawley rat at 1 mg/kg, iv or 2 mg/kg, po; assay type: ADME, organism-based; settings: in vivo
# [12] = Volume of distribution at steady state in Sprague-Dawley rat at 1 mg/kg, iv or 2 mg/kg, po; assay type: ADME, organism-based; settings: in vivo, read-out: Vdss
# Outline: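 Sprague–Dawley rats were dosed as a solution in EtOH/PEG400/water (10:50:40), 1 mg/kg iv and 2 mg/kg po. Pharmacokinetic parameters were derived from these dosings.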
# [13] = AUC in Sprague-Dawley rat at 2 mg/kg, po; assay type: ADME, organism-based; set-up: dose 2 mg/kg, route oral; settings: plasma
# Rattus norvegicus [14] = assay: AUC in Sprague-Dawley rat assessed as cis-4-((1-(5-(5-(trifluoromethyl)-1H-benzo[d]imidazol-2-yl)pyridin-2-yl)piperidin-4-yl)oxy)cyclohexanecarboxylic acid rat at 2 mg/kg, po; assay type: ADME, organism-based, Plasma; set-up: dose 2 mg/kg, route oral; settings: in vivo
# [15] = Oral bioavailability in Beagle dog at 4 mg/kg; assay type: ADME, organism-based, Canis lupus familiaris; settings: in vivo
# Outline: (§3)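 Single-dose pharmacokinetics. Beagle dogs were dosed at 1 mg/kg iv as a solution in 30% captisol (pH 8) and at 4 mg/kg po in 0.5 methylcellulose.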
# [16] = Volume of distribution at steady state in Beagle dog at 1 mg/kg, iv or 4 mg/kg, po; assay type: ADME, organism-based, Canis lupus familiaris; settings: in vivo, read-out: Vdss
# Outline: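 Beagle dogs were dosed 1 mg/kg iv as a solution in 30% captisol (pH 8) and 4 mg/kg po in methylcellulose. Pharmacokinetic parameters were derived from these dosings.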
# [17] = AUC in Beagle dog at 4 mg/kg, po; assay type: ADME, organism-based, Canis lupus familiaris; set-up: dose 4 mg/kg, route oral; settings: plasma; outline: as §3
# [18] = Drug level in skin of C57BL/6 mouse at 10 mg/kg, po after 3 hrs; assay type: ADME, organism-based, Zone of skin; set-up: dose 10 mg/kg, route oral; settings: read-out: Drug uptake
# Outline: (§4)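 Tissue distribution in C57BL/6 mice. A single oral dose of 10 mg/kg was given as a solution in EtOH/PEG400/water (10:50:40). Parent and its cis isomer were both measured, in μM, in plasma, liver, small intestine, adipose fat and skin at 3 h and 24 h.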
# [19] = Drug level in plasma of C57BL/6 mouse at 10 mg/kg, po after 24 hrs; assay type: ADME, organism-based; set-up: dose 10 mg/kg, route oral; outline: as §4
# [20] = Drug level in small intestine of C57BL/6 mouse at 10 mg/kg, po after 24 hrs; assay type: ADME, organism-based; set-up: dose 10 mg/kg, route oral; settings: read-out: Drug uptake; outline: as §4
# Plasma = assay: Drug level in plasma of C57BL/6 mouse assessed as cis-4-((1-(5-(5-(trifluoromethyl)-1H-benzo[d]imidazol-2-yl)pyridin-2-yl)piperidin-4-yl)oxy)cyclohexanecarboxylic acid level at 10 mg/kg, po after 3 hrs; assay type: ADME, organism-based; set-up: dose 10 mg/kg, route oral; settings: in vivo; outline: as §4
# Intestine = assay: Drug level in small intestine of C57BL/6 mouse assessed as cis-4-((1-(5-(5-(trifluoromethyl)-1H-benzo[d]imidazol-2-yl)pyridin-2-yl)piperidin-4-yl)oxy)cyclohexanecarboxylic acid level at 10 mg/kg, po after 3 hrs; assay type: ADME, organism-based; set-up: dose 10 mg/kg, route oral; settings: in vivo, read-out: Drug uptake; outline: as §4
# [21] = Drug level in adipose fat of C57BL/6 mouse assessed as cis-4-((1-(5-(5-(trifluoromethyl)-1H-benzo[d]imidazol-2-yl)pyridin-2-yl)piperidin-4-yl)oxy)cyclohexanecarboxylic acid level at 10 mg/kg, po after 3 hrs; assay type: ADME, organism-based, Adipose tissue; set-up: dose 10 mg/kg, route oral; settings: in vivo, read-out: Drug uptake; outline: as §4
structure (smiles),measurement,setting,value
O=C(O)[C@H]1CC[C@H](OC2CCN(c3ccc(-c4nc5cc(C(F)(F)F)ccc5[nH]4)cn3)CC2)CC1,pIC50,[1],7.64
same,pIC50,[2],< 5.00
same,inhibition in vivo at 1 mg/kg,Rattus norvegicus [3],80%
same,fraction unbound,[4],0.09
same,inhibition in vivo at 3 mg/kg,Rattus norvegicus [5],80%
same,concentration at 4 h,[6],20 nM
same,Activity,Salmonella typhimurium [7],Non-toxic
same,Activity,Salmonella typhimurium [8],Non-toxic
same,Activity,Salmonella typhimurium [9],Non-toxic
same,Activity,Salmonella typhimurium [10],Non-toxic
same,clearance,[11],5.82 mL/min/kg
same,Vd,[12],0.19 L/kg
same,AUC,[13],1 µM·h
same,AUC,Rattus norvegicus [14],0.97 µM·h
same,bioavailability,[15],126%
same,Vd,[16],4.54 L/kg
same,AUC,[17],1.94 µM·h
same,concentration at 3 h,[18],404 nM
same,concentration at 24 h,[19],< 10 nM
same,concentration at 24 h,[20],711 nM
same,concentration,Plasma,54 nM
same,concentration,Intestine,5030 nM
same,concentration,[21],21 nM
